Results from different studies.
Observed: enzyme activity
Mode: inhibitor
IGF1R phosphorylated: Insulin-like growth factor 1 receptor, phosphorylated (IGF1R, Homo sapiens, UniProt P08069)
IGF1R: Insulin-like growth factor 1 receptor (IGF1R, Homo sapiens, UniProt P08069)

With CCCOc1ccc(OC)c(F)c1C(=O)c1ccc(C(=O)N[C@@H]2CNC[C@H]2NC(=O)c2ccc3[nH]ncc3c2)cc1 the remaining activity was 76% (IGF1R phosphorylated; 10 µM).
The remaining activity of Cn1c(=O)n(-c2ccc(C(C)(C)C#N)cc2)c2c3cc(-c4cnc5ccccc5c4)ccc3ncc21 is reported as 72% (IGF1R; 10 µM).
For CCN(CC)CCNC(=O)c1c(C)[nH]c(/C=C2\C(=O)Nc3ccc(F)cc32)c1C, the remaining activity was 75% (IGF1R; 0.1 µM).
CCN(CC)c1ccc(C2=NNC(=O)CC2C)cc1[N+](=O)[O-] (stereo not shown) has a remaining activity of 86% (IGF1R; 10 µM).
Nc1nc(Nc2ccccc2)sc1C(=O)c1c(F)cccc1F has a remaining activity of 80% (IGF1R; 10 µM).
For COc1cc(Nc2cnc(C#N)c(O[C@H](C)CN(C)C)n2)ncc1-c1cnn(C)c1, the remaining activity was 100% (IGF1R; radiometric; 1 µM).
The remaining activity of CC(C)(C)c1nc2c(s1)c1nc(N)ncc1c1ccc(NS(=O)(=O)c3c(F)cccc3F)c(F)c12 is reported as 100% (IGF1R; radiometric; 1 µM).
Cc1ccc(NC(=O)c2ccc(C)c(C(F)(F)F)c2)cc1C#Cc1nn(C2CCC(O)CC2)c2ncnc(N)c12 (stereo not shown) gave a remaining activity of 91% (IGF1R phosphorylated; 10 µM).
With O=C(Nc1cnn(-c2csc(C(=O)NC3COC3)c2)c1)Nc1c(F)cccc1Cl the remaining activity was 94.9% (IGF1R; 5 µM).
Cc1cnc(NC2CCOCC2)nc1-n1cnc(C(=O)NC(CN)c2cc(F)cc(Cl)c2)c1 (stereo not shown) has a remaining activity of 103% (IGF1R; radiometric; 1 µM).
With CC(C)(O)[C@H]1CC[C@H](Nc2ccc3ncc(-c4cccc(C(F)(F)F)c4)n3n2)CC1 the remaining activity was 99.2% (IGF1R; 1 µM).
The remaining activity of Cc1[nH]c(/C=C2\C(=O)Nc3ccc(F)cc32)c(C)c1C(=O)N[C@H]1CCN(C(=O)N(C)C)C1 is reported as 115% (IGF1R; 0.1 µM).
The remaining activity of FC(F)c1nc2ccccc2n1-c1nc(N2CCOCC2)nc(N2CCOCC2)n1 is reported as 87% (IGF1R; 10 µM).
